Test results: ChEMBL document CHEMBL4229537, “Synthesis and bioactivities evaluation of l-pyroglutamic acid analogues from natural product lead” (Bioorg Med Chem, 2018)
≈ marks a conversion by molar mass, not a printed value.

Key:
[1] = tested on: Staphylococcus aureus; assay: Antibacterial activity against Staphylococcus aureus at 2 mg/ml after 4 to 10 hrs by filter paper dispersion method; format: functional; conditions: read-out: IZ
Outline: (§1)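 Filter paper diffusion method. Activated bacteria suspended in sterile water, mixed into beef extract peptone medium, and 3 mL poured per 9 cm dish. 5 µL of 2 mg/mL compound applied to 6 mm paper discs in three parallels. Fosfomycin as positive control, solvent as negative control. Dried discs placed on medium and incubated 4-10 h at 37°C. Inhibition zone size and transparency recorded by crisscross method.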

[2] = tested on: Ralstonia solanacearum; assay: Antibacterial activity against Ralstonia solanacearum at 2 mg/ml after 4 to 10 hrs by filter paper dispersion method; format: functional; conditions: read-out: IZ
[3] = tested on: Pectobacterium carotovorum; assay: Antibacterial activity against Erwinia caratovora at 2 mg/ml after 4 to 10 hrs by filter paper dispersion method; format: functional; conditions: read-out: IZ; outline: as §1
[4] = tested on: Bacillus thuringiensis; assay: Antibacterial activity against Bacillus thuringiensis at 2 mg/ml after 4 to 10 hrs by filter paper dispersion method; format: functional; conditions: read-out: IZ; outline: as §1
[5] = tested on: Phytophthora infestans; assay: Antifungal activity against Phytophthora infestans assessed as inhibition of zoospore release after 4 hrs; format: functional, organism-based
Outline: (§2)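 Zoospore release assay: compounds mixed with zoosporangia, held at 4 °C in darkness for 4 h; screened at 100 µg/mL. Solvent negative, azoxystrobin positive control. Release scored once control release reached 90%. Inhibition (%) = (P0−P1)/P0×100. EC50 determined for compounds exceeding 50% inhibition. Means ± SD of three independent experiments.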

[6] = tested on: Phytophthora infestans; assay: Antifungal activity against Phytophthora infestans assessed as inhibition of zoospore release at 100 ug/ml after 4 hrs relative to control; format: functional; outline: as §2
[7] = tested on: Bacillus cereus; assay: Antibacterial activity against Bacillus cereus at 2 mg/ml after 4 to 10 hrs by filter paper dispersion method; format: functional; conditions: read-out: IZ; outline: as §1
[8] = tested on: BV-2; assay: Antiinflammatory activity in mouse BV2 cells assessed as inhibition of LPS-induced nitric oxide production after 24 hrs by Griess assay; format: functional, cell-based; conditions: BV-2, 24 h
Outline: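 BV-2 microglia plated at 1 × 10^5 cells/mL and grown 24 h. Cells pretreated with compound, then stimulated with 1 µg/mL LPS for another 24 h. Quercetin as positive control. Supernatant mixed with Griess reagent and absorbance read at 540 nm. IC50 reported as mean ± SD of three independent experiments.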

[9] = Cytotoxicity against LPS-treated mouse BV2 cells assessed as cell viability after 24 hrs by SRB assay relative to control; format: cell-based, BV-2; parameters: concentration or dose not given beside the values; conditions: read-out: Activity
Outline: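 BV-2 cells pretreated with compound, then exposed to 1 µg/mL LPS for 24 h. Viability measured by SRB assay and expressed as % of control group. Mean ± SD of three independent experiments.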

[10] = tested on: Pseudoperonospora cubensis; assay: Antifungal activity against Pseudoperonospora cubensis; format: functional, organism-based
[11] = tested on: Phytophthora infestans; assay: Antifungal activity against Phytophthora infestans; format: functional, organism-based; outline: as §2
[12] = tested on: Phytophthora infestans; assay: Potency index, ratio of azoxystrobin EC50 to test compound EC50 for Phytophthora infestans; format: functional
[13] = tested on: PC-12; assay: Neurotogenic activity in NGF-induced rat PC12 cells assessed as neurite bearing cell levels at 20 uM after 48 hrs by inverted microscopic method (reference value: 0.77 +/- 0.13%); format: functional

SMILES: CCOC(=O)c1ccccc1OC(=O)[C@@H]1CCC(=O)N1
- zone of inhibition at 2000 µg/mL [1]: 6.5 mm
- zone of inhibition at 2000 µg/mL [2]: 5.5 mm
- zone of inhibition at 2000 µg/mL [3]: 11 mm
- zone of inhibition at 2000 µg/mL [4]: 13 mm
- EC50 [5]: 16.4 µg/mL (≈ 59.2 µM)
- inhibition at 100 µg/mL [6]: 98.2%

SMILES: CC(C)OC(=O)[C@@H]1CCC(=O)N1
- inhibition at 100 µg/mL [6]: 36.5%

SMILES: CCN(CC)C(=O)[C@@H]1CCC(=O)N1
- zone of inhibition at 2000 µg/mL [3]: 12 mm
- zone of inhibition at 2000 µg/mL [7]: 10 mm
- inhibition at 100 µg/mL [6]: 35.8%

SMILES: NNC(=O)[C@@H]1CCC(=O)N1
- zone of inhibition at 2000 µg/mL [4]: 14 mm

SMILES: CN1CCN(C(=O)[C@@H]2CCC(=O)N2)CC1
- zone of inhibition at 2000 µg/mL [7]: 7 mm

SMILES: C#CCNC(=O)[C@@H]1CCC(=O)N1
- IC50 [8]: 6 µM
- zone of inhibition at 2000 µg/mL [1]: 6 mm
- viability at 24 h [9]: 89.5%
- zone of inhibition at 2000 µg/mL [4]: 9 mm

SMILES: CCOC(=O)[C@@H]1CCC(=O)N1
- EC50 [5]: 15.2 µg/mL (≈ 97 µM)
- inhibition at 100 µg/mL [6]: 95.8%

SMILES: COC(=O)c1ccccc1NC(=O)[C@@H]1CCC(=O)N1
- zone of inhibition at 2000 µg/mL [1]: 6 mm
- zone of inhibition at 2000 µg/mL [2]: 10 mm
- zone of inhibition at 2000 µg/mL [3]: 9 mm
- zone of inhibition at 2000 µg/mL [7]: 6 mm
- inhibition at 100 µg/mL [6]: 2.37%

SMILES: O=C1CC[C@@H](C(=O)O)N1 [PIDOLIC ACID]
- EC50 [10]: 10.8 µg/mL (≈ 83.8 µM)
- zone of inhibition at 2000 µg/mL [2]: 7.5 mm
- EC50 [11]: 9.48 µg/mL (≈ 73.4 µM)
- zone of inhibition at 2000 µg/mL [4]: 17.5 mm
- EC50 [5]: 7.85 µg/mL (≈ 60.8 µM)
- inhibition at 100 µg/mL [6]: 98.8%

SMILES: CO/C=C(/C(=O)OC)c1ccccc1Oc1cc(Oc2ccccc2C#N)ncn1 [AZOXYSTROBIN]
- EC50 [5]: 1.98 µg/mL (≈ 4.91 µM)
- inhibition at 100 µg/mL [6]: 99.2%

SMILES: O=C1CC[C@@H](C(=O)Oc2cccc3ccccc23)N1
- Ratio EC50 [12]: 7
- EC50 [5]: 1.21 µg/mL (≈ 4.74 µM)
- inhibition at 100 µg/mL [6]: 98.5%

SMILES: O=C1CC[C@@H](C(=O)Nc2ccc([N+](=O)[O-])cc2)N1
- inhibition at 100 µg/mL [6]: 47.5%

SMILES: O=C1CC[C@@H](C(=O)Oc2ccccc2Cl)N1
- EC50 [5]: 14.6 µg/mL (≈ 60.8 µM)
- inhibition at 100 µg/mL [6]: 98.4%

SMILES: O=C1CC[C@@H](C(=O)NCCc2c[nH]c3ccccc23)N1
- zone of inhibition at 2000 µg/mL [3]: 15 mm
- zone of inhibition at 2000 µg/mL [4]: 12 mm
- inhibition at 100 µg/mL [6]: 21.5%

SMILES: CC1(C)S[C@@H]2[C@H](NC(=O)Cc3ccccc3)C(=O)N2[C@H]1C(=O)O [PENICILLIN G SODIUM]
- zone of inhibition at 2000 µg/mL [1]: 28 mm
- zone of inhibition at 2000 µg/mL [2]: 24 mm
- zone of inhibition at 2000 µg/mL [3]: 28 mm
- zone of inhibition at 2000 µg/mL [7]: 25 mm
- zone of inhibition at 2000 µg/mL [4]: 27 mm

SMILES: O=C1CC[C@@H](C(=O)Nc2ccc(C(F)(F)F)cc2)N1
- zone of inhibition at 2000 µg/mL [7]: 9.5 mm
- zone of inhibition at 2000 µg/mL [4]: 13 mm

SMILES: O=C1CC[C@@H](C(=O)Oc2ccccc2)N1
- EC50 [5]: 19.5 µg/mL (≈ 95.1 µM)
- inhibition at 100 µg/mL [6]: 98.3%

SMILES: NC(=O)[C@@H]1CCC(=O)N1
- zone of inhibition at 2000 µg/mL [2]: 5.5 mm
- zone of inhibition at 2000 µg/mL [4]: 8 mm
- inhibition at 100 µg/mL [6]: 13.6%

SMILES: CC(C)NC(=O)[C@@H]1CCC(=O)N1
- zone of inhibition at 2000 µg/mL [7]: 5.5 mm
- zone of inhibition at 2000 µg/mL [4]: 10 mm

SMILES: COC(=O)[C@@H]1CCC(=O)N1
- inhibition at 100 µg/mL [6]: 26.1%

SMILES: CC(C)COC(=O)[C@@H]1CCC(=O)N1
- inhibition at 100 µg/mL [6]: 64.9%

SMILES: C=CCOC(=O)[C@@H]1CCC(=O)N1
- zone of inhibition at 2000 µg/mL [4]: 12 mm
- inhibition at 100 µg/mL [6]: 84.2%

SMILES: Cc1ccc(C(C)C)c(OC(=O)[C@@H]2CCC(=O)N2)c1
- inhibition at 100 µg/mL [6]: 13.2%

SMILES: O=C1CC[C@@H](C(=O)Nc2ccccc2O)N1
- inhibition at 100 µg/mL [6]: 33.7%

SMILES: Nc1ccccc1NC(=O)[C@@H]1CCC(=O)N1
- zone of inhibition at 2000 µg/mL [7]: 5.5 mm
- zone of inhibition at 2000 µg/mL [4]: 11.5 mm

SMILES: CN(C)C(=O)[C@@H]1CCC(=O)N1
- inhibition at 100 µg/mL [6]: 44.3%

SMILES: CC(C)(C)NC(=O)[C@@H]1CCC(=O)N1
- zone of inhibition at 2000 µg/mL [7]: 12 mm

SMILES: C#CCOC(=O)[C@@H]1CCC(=O)N1
- zone of inhibition at 2000 µg/mL [2]: 6 mm

SMILES: CNC(=O)[C@@H]1CCC(=O)N1
- zone of inhibition at 2000 µg/mL [4]: 12 mm
- inhibition at 100 µg/mL [6]: 1.17%

SMILES: O=C1CC[C@@H](C(=O)Oc2ccc(O)cc2)N1 [PIDOBENZONE]
- IC50 [8]: 4.5 µM
- zone of inhibition at 2000 µg/mL [1]: 6 mm
- Activity [13]: 15.443%
- zone of inhibition at 2000 µg/mL [2]: 7 mm
- zone of inhibition at 2000 µg/mL [7]: 12 mm
- viability at 24 h [9]: 92.6%

SMILES: CCCCOC(=O)[C@@H]1CCC(=O)N1
- EC50 [5]: 11.2 µg/mL (≈ 60.5 µM)
- inhibition at 100 µg/mL [6]: 99%

SMILES: O=C1CC[C@@H](C(=O)Oc2ccccc2[N+](=O)[O-])N1
- EC50 [5]: 8.58 µg/mL (≈ 34.3 µM)
- inhibition at 100 µg/mL [6]: 96.3%

SMILES: Cc1ccccc1OC(=O)[C@@H]1CCC(=O)N1
- inhibition at 100 µg/mL [6]: 48.6%

SMILES: O=C1CC[C@@H](C(=O)Oc2ccc(Cl)cc2)N1
- Ratio EC50 [12]: 7
- EC50 [5]: 1.44 µg/mL (≈ 6.01 µM)
- inhibition at 100 µg/mL [6]: 98.1%

SMILES: N#Cc1ccccc1OC(=O)[C@@H]1CCC(=O)N1
- zone of inhibition at 2000 µg/mL [2]: 7 mm
- zone of inhibition at 2000 µg/mL [4]: 14 mm
- EC50 [5]: 9.62 µg/mL (≈ 41.8 µM)
- inhibition at 100 µg/mL [6]: 98.3%

SMILES: O=c1c(O)c(-c2ccc(O)c(O)c2)oc2cc(O)cc(O)c12 [QUERCETIN]
- IC50 [8]: 4.3 µM
- viability at 24 h [9]: 99.5%

SMILES: Cc1cc(Cl)ccc1OC(=O)[C@@H]1CCC(=O)N1
- IC50 [8]: 19.4 µM
- viability at 24 h [9]: 91.1%
- inhibition at 100 µg/mL [6]: 39.8%

SMILES: CCCOC(=O)[C@@H]1CCC(=O)N1
- EC50 [5]: 12.4 µg/mL (≈ 72.6 µM)
- inhibition at 100 µg/mL [6]: 95.1%

SMILES: C=CCNC(=O)[C@@H]1CCC(=O)N1
- IC50 [8]: 9.1 µM
- Activity [13]: 14.962%
- zone of inhibition at 2000 µg/mL [7]: 15 mm
- viability at 24 h [9]: 95.4%
- zone of inhibition at 2000 µg/mL [4]: 11.5 mm
- inhibition at 100 µg/mL [6]: 49.3%

SMILES: CCCCNC(=O)[C@@H]1CCC(=O)N1
- zone of inhibition at 2000 µg/mL [4]: 7.5 mm
- inhibition at 100 µg/mL [6]: 17.8%
